The nature of data set [1]: melting temperature; fluorescence melt of hairpins on a sequencing array, two-state fit, raised by 9.35 °C to match UV melts. The following applies: sodium 0.088 M. The gist of the method:
(§1)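 Folding enthalpy and melting temperature were estimated with bootstrapped two-state fits and combined across four replicates by inverse-variance weighting, with fitted temperatures raised by 9.35 °C to match UV melts. The data were Cy3 fluorescence of library hairpins, with annealed Cy3 and quencher oligos, on a sequenced MiSeq flow cell in 50 mM Na-HEPES pH 8.0, 25 mM NaCl, imaged in 2.5 °C steps up to 60 °C and normalised to pre-quench Cy3 and control constructs.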

Data set [2] in a line: folding enthalpy; higher = less favourable; fluorescence melt of hairpins on a sequencing array, two-state fit. The note with it: sodium 0.088 M. In a few lines:
as §1

GACCCCCGAAAGGGCGTC (((.(((....))).))): the Tm in data set [1] was 55.4 °C. Moreover, the folding enthalpy in data set [2] was -25.1 kcal/mol.
GACCCCGAAAGGGATGTC ((((((....)))..))): in data set [1], the Tm stood at 41.2 °C. The folding enthalpy in data set [2] is -15.6 kcal/mol.
Take GACCCCGAAAGGGCAGTC ((((((....)))..))): the Tm in data set [1] amounted to 35.4 °C. The folding enthalpy in data set [2] was -14 kcal/mol.
Taken in the same sequence, the figures for GACCCCGAAAGGGCCGTC ((((((....)))..))) were 35.7 °C and -14 kcal/mol.
For GACCCCGAAAGGGCTGTC ((((((....)))..))), in that order: 40.9 °C and -14.6 kcal/mol.
Consider GACCCCGAAAGGGTGGTC ((((((....)))..))), for which the Tm in data set [1] was determined as 49.4 °C. In data set [2], the folding enthalpy is -16.5 kcal/mol.
For GACCCCGAAAGGGTTGTC ((((((....)))..))), in that order: 43.4 °C and -14.4 kcal/mol.
As to GACCCGGGAAACCGAGTC (((.(((....))).))), the Tm in data set [1] is 45.3 °C. The folding enthalpy in data set [2] is -32.8 kcal/mol.
Taken in the same sequence, the figures for GACCCGGGAAACCGGGCC (.(((((....))))).) were 53.3 °C and -12.6 kcal/mol.
Regarding GACCGACGAAAGTCAGTC (((.(((....))).))), in data set [1], the Tm worked out at 47.9 °C. The folding enthalpy in data set [2] is -23.5 kcal/mol.
Regarding GACCGACGAAAGTCTGTC (((.(((....))).))), in data set [1], the Tm came out at 48.7 °C. In data set [2], the folding enthalpy is -31.1 kcal/mol.
Regarding GACCGAGGAAACCCGGTC (((((.(....).))))), in data set [1], the Tm worked out at 53.2 °C. For the same sequence, the folding enthalpy in data set [2] was -36.4 kcal/mol.
As to GACCGCACGAAAGTGGTC (((..(((....)))))), the Tm in data set [1] worked out at 47 °C. Further, the folding enthalpy in data set [2] is -21.1 kcal/mol.
For GACCGCCCGAAAGGGGTC (((..(((....)))))), in that order: 42.3 °C and -15.4 kcal/mol.
For GACCGCCGAAAGGCCGTC (((.(((....))).))), in that order: 50.7 °C and -18.8 kcal/mol.
Taken in the same sequence, the figures for GACCGCGAAAGCGACGTC ((((((....)))..))) were 45.8 °C and -13.2 kcal/mol.
With GACCGCGAAAGCGGAGTC ((((((....)))..))), the Tm in data set [1] is 40.6 °C. The folding enthalpy in data set [2] is -7.63 kcal/mol.
Taken in the same sequence, the figures for GACCGCGAAAGCGGGTC ((((((....))).))) were 68.8 °C and -11.9 kcal/mol.
Taken in the same sequence, the figures for GACCGCGAAAGCGGTGTC ((((((....)))..))) were 63.8 °C and -8.7 kcal/mol.
For GACCGCGAAAGCGTTGTC ((((((....)))..))), in that order: 40.1 °C and -13.2 kcal/mol.
With GACCGCGGAAACGCAGTC (((.(((....))).))), the Tm in data set [1] came to 48.9 °C. The folding enthalpy in data set [2] is -24.6 kcal/mol.
Taken in the same sequence, the figures for GACCGGAAACGGTC (((((....))))) were 67.5 °C and -28.3 kcal/mol.
For GACCGGCCGAAAGGCGTC (((..(((....)))))), the Tm in data set [1] is 38.4 °C. In addition, the folding enthalpy in data set [2] was -12.5 kcal/mol.
For GACCGTGGAAACACAGTC (((.(((....))).))), in that order: 40.5 °C and -23.8 kcal/mol.
As to GACCGTGGAAACATGGTC ((((.((....)).)))), the Tm in data set [1] turned out to be 54.2 °C. Besides, the folding enthalpy in data set [2] was -43.2 kcal/mol.
For GACCGTGGAAACGTGGTC ((((..(....)..)))), in that order: 45.5 °C and -23.6 kcal/mol.
Regarding GACCTCCGAAAGGAGTC (((.(((....)))))), the Tm in data set [1] amounted to 49.2 °C. Besides, the folding enthalpy in data set [2] was -15.3 kcal/mol.
For GACCTCCGAAAGGATGTC (((.(((....))).))), in that order: 47.3 °C and -32.4 kcal/mol.
For GACCTGCCGAAAGGCGTC (((..(((....)))))), in data set [1], the Tm stood at 29.3 °C. In addition, the folding enthalpy in data set [2] was -9.15 kcal/mol.
Taken in the same sequence, the figures for GACCTGCGAAAGCAAGTC (((.(((....))).))) were 47.1 °C and -25.3 kcal/mol.
Taken in the same sequence, the figures for GACCTGGCGAAAGCCGTC (((..(((....)))))) were 34.9 °C and -5.62 kcal/mol.
Taken in the same sequence, the figures for GACCTTGGAAACAAAGTC (((.(((....))).))) were 26 °C and -20.3 kcal/mol.
On to GACCTTGGAAACAAGACC (..((((....))))..), for which, in data set [1], the Tm was found to be 20 °C. Moreover, the folding enthalpy in data set [2] is -10.9 kcal/mol.
With GACCTTGGAAACAAGATC ((.((((....)))).)), in data set [1], the Tm is 30.6 °C. Moreover, in data set [2], the folding enthalpy was -21 kcal/mol.
As for GACGAAACGAAAGTTGTC (((..(((....)))))), in data set [1], the Tm came out at 35 °C. In addition, the folding enthalpy in data set [2] is -19.6 kcal/mol.
Turning to GACGAACGAAAGTTGGTC (((.(((....))).))), the Tm in data set [1] stood at 48.8 °C. In data set [2], the folding enthalpy was -36.7 kcal/mol.

These data come from the array DNA melting data of Ke et al. (doi:10.1101/2024.01.08.574731).
